According to ChEMBL document CHEMBL4304753, “Identification of New Small-Molecule Inducers of Estrogen-related Receptor α (ERRα) Degradation” (ACS Med Chem Lett, 2019):
Active and inactive are the calls of the source. The calls are words filed in the database; no cut-off is given here.

Key:
[1] = target: T1, Steroid hormone receptor ERR1 (Homo sapiens, UniProt P11474); assay: Binding affinity to GST-tagged ERRalpha-LBD (unknown origin) using fluorescein-conjugated coactivator PGC-1alpha incubated for 1 hr by TR-FRET assay
T1 sequence (P11474 whole entry): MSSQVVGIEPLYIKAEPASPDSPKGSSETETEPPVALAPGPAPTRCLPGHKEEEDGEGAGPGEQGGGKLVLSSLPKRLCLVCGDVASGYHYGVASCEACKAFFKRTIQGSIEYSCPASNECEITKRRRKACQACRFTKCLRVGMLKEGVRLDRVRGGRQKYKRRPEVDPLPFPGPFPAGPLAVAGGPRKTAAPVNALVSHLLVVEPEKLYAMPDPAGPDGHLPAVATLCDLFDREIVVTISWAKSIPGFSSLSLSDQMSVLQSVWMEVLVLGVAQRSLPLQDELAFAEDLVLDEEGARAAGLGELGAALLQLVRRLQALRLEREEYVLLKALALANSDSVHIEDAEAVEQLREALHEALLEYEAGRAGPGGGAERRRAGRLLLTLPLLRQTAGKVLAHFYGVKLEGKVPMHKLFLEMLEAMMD

[2] = target: T2, Steroid hormone receptor ERR1 (Homo sapiens) (UniProt P11474); assay: Ratio of IC50 for XCT790 to IC50 for test compound for binding affinity to GST-tagged ERRalpha-LBD (unknown origin) using fluorescein-conjugated coactivator PGC-1alpha incubated for 1 hr by TR-FRET assay
T2 sequence (whole entry): T1 sequence (P11474 whole entry)

[3] = target: T3, von Hippel-Lindau disease tumor suppressor/Steroid hormone receptor ERR1 (Homo sapiens) (UniProt P11474+P40337); assay: Protac activity at VHL/ERRalpha in human MDA-MB-231 cells assessed as induction of […] degradation at 30 nM incubated for 4 hrs by Western blot analysis relative to control; assay type: cell-based
In short: (§1)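 MDA-MB-231 breast cancer cells were treated at the indicated concentrations for 4.0 h. ERRα protein was measured by Western blot, and % degradation was derived by densitometric image analysis. Values are means of at least three independent experiments.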

[4] = target: T3, von Hippel-Lindau disease tumor suppressor/Steroid hormone receptor ERR1 (Homo sapiens); assay: Protac activity at VHL/ERRalpha in human MDA-MB-231 cells assessed as induction of […] degradation at 100 nM incubated for 4 hrs by Western blot analysis relative to control; assay type: cell-based; in short: as §1
[5] = target: T3, von Hippel-Lindau disease tumor suppressor/Steroid hormone receptor ERR1 (Homo sapiens); assay: Protac activity at VHL/ERRalpha in human MDA-MB-231 cells assessed as induction of […] degradation at 1 uM incubated for 4 hrs by Western blot analysis; assay type: cell-based; in short: as §1
[6] = target: T3, von Hippel-Lindau disease tumor suppressor/Steroid hormone receptor ERR1 (Homo sapiens); assay: Protac activity at VHL/ERRalpha in human MDA-MB-231 cells assessed as induction of […] degradation at 10 nM incubated for 4 hrs by Western blot analysis relative to control; assay type: cell-based; in short: as §1
[7] = target: T3, von Hippel-Lindau disease tumor suppressor/Steroid hormone receptor ERR1 (Homo sapiens); assay: Protac activity at VHL/ERRalpha in human MDA-MB-231 cells assessed as decrease in MCAD protein expression level at 100 nM incubated for 24 hrs by Western blot analysis; assay type: cell-based
In short: (§2)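 MDA-MB-231 breast cancer cells were exposed to the degrader for 24 h. Protein levels of the ERRα downstream targets ATP5B, MCAD and PDK4 were then assessed by Western blot.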

[8] = target: von Hippel-Lindau disease tumor suppressor/Estrogen-related receptor gamma (Homo sapiens) (UniProt P62508+P40337); assay: Protac activity at VHL/ERRgamma in human MDA-MB-231 cells assessed as induction of […] degradation up to 10 uM incubated for 4 hrs by Western blot analysis; assay type: cell-based
In short: (§3)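 Levels of the ERRβ and ERRγ homologues were assessed by Western blot in MDA-MB-231 cells after 4.0 h treatment at concentrations up to 10.0 μM.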

[9] = target: T3, von Hippel-Lindau disease tumor suppressor/Steroid hormone receptor ERR1 (Homo sapiens); assay: Protac activity at VHL/ERRalpha in epoxomicin pre-treated human MDA-MB-231 cells assessed as induction of […] degradation at 30 nM incubated for 4 hrs by Western blot analysis; assay type: cell-based
In short: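 Before treatment with PROTAC at 30 nM for 4.0 h, MDA-MB-231 cells were preincubated with the proteasome inhibitor epoxomicin. ERRα protein was then assessed by Western blot.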

[10] = target: T3, von Hippel-Lindau disease tumor suppressor/Steroid hormone receptor ERR1 (Homo sapiens); assay: Protac activity at VHL/ERRalpha in human MDA-MB-231 cells assessed as decrease in ATP5B protein expression level at 100 nM incubated for 24 hrs by Western blot analysis; assay type: cell-based; in short: as §2
[11] = target: T3, von Hippel-Lindau disease tumor suppressor/Steroid hormone receptor ERR1 (Homo sapiens); assay: Protac activity at VHL/ERRalpha in human MDA-MB-231 cells assessed as induction of […] degradation at 3.0 nM incubated for 4 hrs by Western blot analysis; assay type: cell-based; in short: as §1
[12] = target: T3, von Hippel-Lindau disease tumor suppressor/Steroid hormone receptor ERR1 (Homo sapiens); assay: Protac activity at VHL/ERRalpha in human MDA-MB-231 cells assessed as induction of […] degradation incubated for 0.5 to 4 hrs by Western blot analysis; assay type: cell-based
In short: (§4)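 For the time course, MDA-MB-231 cells were exposed to PROTAC at 30 nM. ERRα protein was sampled from 30 min up to 48 h after treatment and analysed by Western blot.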

[13] = target: T3, von Hippel-Lindau disease tumor suppressor/Steroid hormone receptor ERR1 (Homo sapiens); assay: Protac activity at VHL/ERRalpha in human MDA-MB-231 cells assessed as decrease in PDK4 protein expression level at 100 nM incubated for 24 hrs by Western blot analysis; assay type: cell-based; in short: as §2
[14] = target: T3, von Hippel-Lindau disease tumor suppressor/Steroid hormone receptor ERR1 (Homo sapiens); assay: Protac activity at VHL/ERRalpha in human MDA-MB-231 cells assessed as induction of […] degradation incubated for 48 hrs by Western blot analysis; assay type: cell-based; in short: as §4
[15] = target: T3, von Hippel-Lindau disease tumor suppressor/Steroid hormone receptor ERR1 (Homo sapiens); assay: Protac activity at VHL/ERRalpha in human MDA-MB-231 cells assessed as induction of […] degradation incubated for 4 hrs by Western blot analysis; assay type: cell-based; in short: as §1
[16] = target: von Hippel-Lindau disease tumor suppressor/Steroid hormone receptor ERR2 (Homo sapiens) (UniProt O95718+P40337); assay: Protac activity at VHL/ERRbeta in human MDA-MB-231 cells assessed as induction of […] degradation up to 10 uM incubated for 4 hrs by Western blot analysis; assay type: cell-based; in short: as §3
[17] = target: T3, von Hippel-Lindau disease tumor suppressor/Steroid hormone receptor ERR1 (Homo sapiens); assay: Protac activity at VHL/ERRalpha in human MDA-MB-231 cells assessed as induction of […] degradation at 300 nM incubated for 4 hrs by Western blot analysis relative to control; assay type: cell-based; in short: as §1

T3 sequence (P40337 whole entry, looked up, one chain of several): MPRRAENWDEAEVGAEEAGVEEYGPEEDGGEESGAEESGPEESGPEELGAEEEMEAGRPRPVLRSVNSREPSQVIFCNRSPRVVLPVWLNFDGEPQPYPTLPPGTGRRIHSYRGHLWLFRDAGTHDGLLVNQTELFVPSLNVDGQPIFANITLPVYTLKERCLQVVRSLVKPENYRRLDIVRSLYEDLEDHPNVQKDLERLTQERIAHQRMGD
von Hippel-Lindau disease tumor suppressor/Estrogen-related receptor gamma (Homo sapiens), sequence (P40337 whole entry, looked up): as the sequence (P40337 whole entry, looked up, one chain of several) above
von Hippel-Lindau disease tumor suppressor/Estrogen-related receptor gamma (Homo sapiens), sequence (P62508 whole entry, looked up): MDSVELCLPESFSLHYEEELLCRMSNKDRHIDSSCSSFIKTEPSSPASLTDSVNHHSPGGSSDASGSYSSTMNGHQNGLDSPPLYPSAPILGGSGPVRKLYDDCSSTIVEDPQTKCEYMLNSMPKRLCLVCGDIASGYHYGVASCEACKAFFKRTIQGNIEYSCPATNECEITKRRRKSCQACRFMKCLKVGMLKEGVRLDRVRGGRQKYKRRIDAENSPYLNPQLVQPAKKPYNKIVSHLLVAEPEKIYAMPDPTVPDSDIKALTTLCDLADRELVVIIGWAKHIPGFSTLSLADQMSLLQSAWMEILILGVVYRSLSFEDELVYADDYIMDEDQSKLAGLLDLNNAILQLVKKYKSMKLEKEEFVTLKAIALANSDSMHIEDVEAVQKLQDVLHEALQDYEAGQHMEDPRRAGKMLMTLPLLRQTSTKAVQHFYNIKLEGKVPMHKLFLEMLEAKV
von Hippel-Lindau disease tumor suppressor/Steroid hormone receptor ERR2 (Homo sapiens), sequence (O95718 whole entry, looked up): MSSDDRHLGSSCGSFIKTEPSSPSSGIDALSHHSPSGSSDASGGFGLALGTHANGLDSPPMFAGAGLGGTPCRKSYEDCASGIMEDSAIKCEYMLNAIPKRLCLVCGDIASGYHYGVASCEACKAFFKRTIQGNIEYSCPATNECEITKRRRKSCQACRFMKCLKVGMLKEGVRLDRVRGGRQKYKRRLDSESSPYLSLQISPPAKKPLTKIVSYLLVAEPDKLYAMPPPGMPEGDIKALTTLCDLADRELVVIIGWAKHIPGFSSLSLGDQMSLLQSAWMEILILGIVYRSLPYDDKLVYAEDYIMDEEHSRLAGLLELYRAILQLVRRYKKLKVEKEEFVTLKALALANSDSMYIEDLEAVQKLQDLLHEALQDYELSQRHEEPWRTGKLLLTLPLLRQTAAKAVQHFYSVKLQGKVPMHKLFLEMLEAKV
von Hippel-Lindau disease tumor suppressor/Steroid hormone receptor ERR2 (Homo sapiens), sequence (P40337 whole entry, looked up): as the sequence (P40337 whole entry, looked up, one chain of several) above

| SMILES | IC50 [1] [nM] | Activity [3] [%] | Activity [4] [%] | other results |
| --- | --- | --- | --- | --- |
| COc1cc(/C=C2\SC(=O)N(CCOCCC(=O)N[C@H](C(=O)N3C[C@H](O)C[C@H]3C(=O)NCc3ccc(-c4scnc4C)cc3)C(C)(C)C)C2=O)ccc1Oc1ccc(C#N)cc1C(F)(F)F | 8 | 1 | 40 | – |
| COc1cc(/C=C(\C#N)C(=O)NCCCCCCCC(=O)N[C@H](C(=O)N2C[C@H](O)C[C@H]2C(=O)NCc2ccc(-c3scnc3C)cc2)C(C)(C)C)ccc1OCc1ccc(C(F)(F)F)cc1C(F)(F)F | 7.67 | 3 | 9 | – |
| COC(=O)/C(C#N)=C/c1ccc(OCc2ccc(C(F)(F)F)cc2C(F)(F)F)c(OC)c1 | 20.3 | – | – | – |
| Cc1ncsc1-c1ccc(CNC(=O)[C@@H]2C[C@@H](O)CN2C(=O)[C@@H](N)C(C)(C)C)cc1 | – | – | – | Activity [5]: inactive |
| COc1cc(/C=C(\C#N)C(=O)NCCOCCC(=O)N[C@H](C(=O)N2C[C@H](O)C[C@H]2C(=O)NCc2ccc(-c3scnc3C)cc2)C(C)(C)C)ccc1OCc1ccc(C(F)(F)F)cc1C(F)(F)F | 9.33 | 63 | 89 | Activity [6]: 25% |
| COc1cc(/C=C(\C#N)C(=O)NCCOCC(=O)N[C@H](C(=O)N2C[C@H](O)C[C@H]2C(=O)NCc2ccc(-c3scnc3C)cc2)C(C)(C)C)ccc1OCc1ccc(C(F)(F)F)cc1C(F)(F)F | 11.3 | 79 | 92 | – |
| COc1cc(/C=C(\C#N)C(=O)NCCCCCCC(=O)N[C@H](C(=O)N2C[C@H](O)C[C@H]2C(=O)NCc2ccc(-c3scnc3C)cc2)C(C)(C)C)ccc1OCc1ccc(C(F)(F)F)cc1C(F)(F)F | 12.3 | 23 | 71 | – |
| COc1cc(/C=C(\C#N)C(=O)NCCCCC(=O)N[C@H](C(=O)N2C[C@H](O)C[C@H]2C(=O)NCc2ccc(-c3scnc3C)cc2)C(C)(C)C)ccc1OCc1ccc(C(F)(F)F)cc1C(F)(F)F | 12.7 | 83 | 96 | Activity [7]: Active; Activity [8]: inactive; Activity [9]: inactive; Activity [10]: Active; Activity [11]: Active; Activity [12]: Active; Activity [13]: Active; Activity [14]: inactive; Activity [15]: Dose-dependent effect; Activity [16]: inactive; Activity [6]: 39% |
| COc1cc(/C=C(\C#N)C(=O)NCCOCCOCCOCCC(=O)N[C@H](C(=O)N2C[C@H](O)C[C@H]2C(=O)NCc2ccc(-c3scnc3C)cc2)C(C)(C)C)ccc1OCc1ccc(C(F)(F)F)cc1C(F)(F)F | 7 | 0 | 4 | Activity [17]: 10% |
| COc1cc(/C=C(\C#N)C(=O)NCCC(=O)N[C@H](C(=O)N2C[C@H](O)C[C@H]2C(=O)NCc2ccc(-c3scnc3C)cc2)C(C)(C)C)ccc1OCc1ccc(C(F)(F)F)cc1C(F)(F)F | 7.33 | 28 | 50 | – |

More lines, in order of falling IC50 [1], values ahead:

| IC50 [1] [nM] | Activity [3] [%] | Activity [4] [%] | SMILES | other results |
| --- | --- | --- | --- | --- |
| 6.33 | 58 | 85 | COc1cc(/C=C(\C#N)C(=O)NCCCC(=O)N[C@H](C(=O)N2C[C@H](O)C[C@H]2C(=O)NCc2ccc(-c3scnc3C)cc2)C(C)(C)C)ccc1OCc1ccc(C(F)(F)F)cc1C(F)(F)F | – |
| 6 | – | – | COc1cc(/C=C(\C#N)C(=O)NCCCCC(=O)O)ccc1OCc1ccc(C(F)(F)F)cc1C(F)(F)F | – |
| 5.67 | – | – | COc1cc(/C=C(\C#N)C(=O)O)ccc1OCc1ccc(C(F)(F)F)cc1C(F)(F)F | Ratio IC50 [2]: 11 |
| 5.67 | 58 | 78 | COc1cc(/C=C(\C#N)C(=O)NCCCCCC(=O)N[C@H](C(=O)N2C[C@H](O)C[C@H]2C(=O)NCc2ccc(-c3scnc3C)cc2)C(C)(C)C)ccc1OCc1ccc(C(F)(F)F)cc1C(F)(F)F | – |
| 5.33 | 6 | – | COc1cc(/C=C(\C#N)C(=O)NCCCCC(=O)N[C@H](C(=O)N2C[C@@H](O)C[C@H]2C(=O)NCc2ccc(-c3scnc3C)cc2)C(C)(C)C)ccc1OCc1ccc(C(F)(F)F)cc1C(F)(F)F | – |
| 5.33 | 0 | 15 | COc1cc(/C=C(\C#N)C(=O)NCCOCCOCCC(=O)N[C@H](C(=O)N2C[C@H](O)C[C@H]2C(=O)NCc2ccc(-c3scnc3C)cc2)C(C)(C)C)ccc1OCc1ccc(C(F)(F)F)cc1C(F)(F)F | Activity [17]: 19% |
| 4.67 | – | – | COc1cc(/C=C(\C#N)C(=O)NCCOCCC(=O)O)ccc1OCc1ccc(C(F)(F)F)cc1C(F)(F)F | Activity [5]: inactive |
| 4.33 | – | – | COc1cc(/C=C(\C#N)C(N)=O)ccc1OCc1ccc(C(F)(F)F)cc1C(F)(F)F | – |
| 4.33 | – | – | COCCNC(=O)/C(C#N)=C/c1ccc(OCc2ccc(C(F)(F)F)cc2C(F)(F)F)c(OC)c1 | – |
